In ChEMBL document CHEMBL1121362, “DNA intercalating compounds as potential antitumor agents. 1. Preparation and properties of 7H-pyridocarbazoles” (1980):

Key:
Calf thymus DNA [1] = assay: DNA binding affinity constant in calf-thymus DNA at pH 7.4; format: nucleic-acid assay; details: Bos taurus
Summary of the method: (§1)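 Calf thymus DNA (4 µg/mL) at 25 °C, with drug at 10^-5 M, titrated with microliter portions of ethidium bromide (100 µg/mL stock in buffer). Fluorescence excitation was 546 nm and emission 590 nm. Apparent affinity constant (Kap) was derived from Scatchard plots of the competition.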

[2] = Acid dissociation constant (pKa) measured by UV spectroscopy
Calf thymus DNA [3] = assay: DNA binding affinity constant for calf-thymus DNA at pH 5; format: nucleic-acid assay; details: Bos taurus; summary of the method: as §1
Calf thymus DNA [4] = assay: DNA binding affinity constant for calf-thymus DNA at pH 6; format: nucleic-acid assay; details: Bos taurus; summary of the method: as §1
L1210 [5] = assay: The compound was tested for maximum tolerated dose (MTD) against L1210 cells in […] mice; format: functional, Mus musculus
Summary of the method: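 Acute toxicity in mice by the usual procedure. MTD is the highest dose that can be given without any animal death.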

L1210 [6] = assay: The compound was tested for optimum dose fraction of MTD against L1210 cells in […] mice; format: functional, Mus musculus
Summary of the method: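 L1210 leukaemia, 10^5 cells ip into DBA2 mice. Single ip dose of the acetate salt 24 h later, with 20–30 mice per group. Dose is expressed as a fraction of the MTD, where the MTD (highest dose causing no deaths) is taken as unity.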

Mus musculus = species: Mus musculus; assay: The mean survival time of treated animals (T) was compared to that of control animals(C) calculated as % T/C = (treated survival/control) x 100; format: functional
Summary of the method: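 DBA2 mice, 20–30 per group, given 10^5 L1210 cells ip. 24 h later one ip injection of drug (acetate salt, water-soluble); controls get solvent alone. Deaths recorded daily and survivors past 45 days counted as cured. T/C = mean survival treated/control ×100, with significance by Student's t test.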

pKa [2]	K app (Calf thymus DNA [3]) [M⁻¹]	K app (Calf thymus DNA [4]) [M⁻¹]	SMILES	K app (Calf thymus DNA [1]) [M⁻¹]	MTD (L1210 [5]) [mg/kg]	OD (L1210 [6])	T/C (Mus musculus) [%]
6.4	300000	115000	Oc1ccc2[nH]c3ccc4ccncc4c3c2c1	42000	–	–	–
5.35	115000	30000	Oc1ccc2[nH]c3ccc4cccnc4c3c2c1	16000	–	–	–
6.75	240000	82000	Oc1ccc2[nH]c3ccc4cnccc4c3c2c1	19000	–	–	–
5.25	100000	32000	COc1ccc2[nH]c3ccc4cccnc4c3c2c1	18000	–	–	–
5.6	120000	40000	COc1ccc2[nH]c3ccc4ncccc4c3c2c1	16000	–	–	–
5.75	170000	44000	COc1ccc2[nH]c3ccc4ccncc4c3c2c1	35000	–	–	–

Continued, compound first:

SMILES	pKa [2]	K app (Calf thymus DNA [3]) [M⁻¹]	K app (Calf thymus DNA [4]) [M⁻¹]	K app (Calf thymus DNA [1]) [M⁻¹]	MTD (L1210 [5]) [mg/kg]	OD (L1210 [6])	T/C (Mus musculus) [%]
COc1ccc2c(c1)c1c3c[n+](CCN4CCCCC4)ccc3ccc1n2C.[Cl-]	–	–	–	300000	10	0.5	–
COc1ccc2c(c1)c1c3cc[n+](C)cc3ccc1n2C.[I-]	–	–	–	310000	150	0.5	115
COc1ccc2[nH]c3ccc4cc[n+](C)cc4c3c2c1.[I-]	–	–	–	290000	50	0.5	–
COc1ccc2c(c1)c1c3c[n+](C)ccc3ccc1n2C.[I-]	–	–	–	695000	25	0.7	122
C[n+]1cccc2c3c(ccc21)[nH]c1ccccc13.[I-]	–	–	–	60000	50	0.5	–
COc1ccc2[nH]c3ccc4cnccc4c3c2c1	6.4	150000	110000	77000	–	–	–
COc1ccc2c(c1)c1c3ncccc3ccc1n2C	5.35	157000	37000	23000	–	–	–
COc1ccc2c(c1)c1c3ccncc3ccc1n2C	6.6	1.1e+06	467000	123000	–	–	–
COc1ccc2[nH]c3ccc4cc[n+](CCO)cc4c3c2c1.[I-]	–	–	–	110000	100	0.5	116
COc1ccc2[nH]c3ccc4c[n+](C)ccc4c3c2c1.[I-]	–	–	–	200000	50	0.5	–
COc1ccc2[nH]c3ccc4cc[n+](CCN5CCCCC5)cc4c3c2c1.[Cl-]	–	–	–	120000	10	1	–
C[n+]1ccc2c(ccc3[nH]c4ccc(O)cc4c32)c1.[I-]	–	–	–	67000	50	0.5	–
C[n+]1ccc2ccc3[nH]c4ccc(O)cc4c3c2c1.[I-]	–	–	–	180000	25	1	–
COc1ccc2c(c1)c1c3cnccc3ccc1n2C	5.9	530000	250000	146000	–	–	–
